# Laboratory results published in ChEMBL document CHEMBL4813968, “Synthesis and evaluation of 3'-fluorinated 7-deazapurine nucleosides as antikinetoplastid agents” (Eur J Med Chem, 2021).
# Columns and labels:
# [1] = tested on: Trypanosoma brucei brucei; assay: Antitrypanosomal activity against Trypanosoma brucei brucei assessed as parasite growth inhibition; assay type: functional, organism-based
# [2] = tested on: Trypanosoma brucei rhodesiense; assay: Antitrypanosomal activity against Trypanosoma brucei rhodesiense assessed as parasite growth inhibition; assay type: functional, organism-based
# [3] = Selectivity index, ratio of EC50 for cytotoxicity against mouse primary macrophage to EC50 for antileishmanial activity against Leishmania infantum MHOM/MA(BE)/67 infected in mouse primary peritoneal macrophages; assay type: toxicity; conditions: read-out: Ratio EC50
# [4] = Selectivity index, ratio of EC50 for cytotoxicity against human MRC5 cells to EC50 for antitrypanosomal activity against Trypanosoma cruzi Tulahuen CL2 infected in human MRC5 cells; assay type: toxicity, cell-based; conditions: read-out: Ratio EC50
# In short: (§1)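 Selectivity index is the MRC-5 EC₅₀ divided by the parasite EC₅₀.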
# Macrophage = assay: Cytotoxicity against mouse primary macrophage cells assessed as reduction in cell viability; assay type: cell-based
# In short: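 Macrophage toxicity was scored microscopically within the L. infantum assays, using cell detachment, lysis and granulation. At least 500 cells over adjacent fields were scored semi-quantitatively, and CC₅₀ was taken from % reduction in normal cells versus untreated controls.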
# Leishmania infantum = assay: Antileishmanial activity against Leishmania infantum MHOM/MA(BE)/67 infected in mouse primary peritoneal macrophages treated 2 hrs post-infection and incubated for 5 days by Giemsa staining based microscopic analysis; assay type: functional, organism-based; conditions: MHOM/MA(BE)/67, Peritoneal macrophage
# In short: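 Peritoneal macrophages from mice, harvested 2 days after 2% potato starch stimulation, infected after 48 h with L. infantum in supplemented RPMI-1640 with 5% FCS. Compounds were added 2 h post-infection as a 10-point 4-fold dilution series, final DMSO <1%, and incubated 5 days at 37 °C, 5% CO₂. Amastigotes per macrophage were counted after 10% Giemsa staining, and IC₅₀ was taken from % reduction versus untreated-infected controls.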
# Trypanosoma cruzi = assay: Antitrypanosomal activity against Trypanosoma cruzi Tulahuen CL2 infected in human MRC5 cells assessed as inhibition of parasite growth incubated for 7 days by chlorophenol red-fl-D-galactopyranoside based spectrophotometric analysis; assay type: functional, organism-based; conditions: Tulahuen CL2, MRC5, 168 h
# In short: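 T. cruzi Tulahuen CL2 β-galactosidase strain was maintained on MRC-5_SV2 cells. Wells held 4×10³ cells plus 4×10⁴ parasites with a 10-point 4-fold compound series, final DMSO <1%. After 7 days at 37 °C, 5% CO₂, substrate was added and absorbance read at 540 nm after 4 h at 37 °C. IC₅₀ was taken from % reduction versus infected and uninfected controls.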
# MRC5 = assay: Cytotoxicity against human MRC5 cells assessed as reduction in cell viability after 3 days by resazurin dye based fluorimetric analysis; conditions: MRC5, 72 h
# In short: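 MRC-5_SV2 cells, 1.5×10⁵ cells/mL in MEM with Earl's salts, L-glutamine, NaHCO₃ and 5% inactivated FCS, were exposed 3 days at 37 °C, 5% CO₂ to a 10-point 4-fold dilution series, final DMSO <1%. Resazurin was added for 4 h, fluorescence read at ex 550/em 590 nm, and IC₅₀ derived versus untreated and medium controls.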
# [5] = Selectivity index, ratio of EC50 for human MRC5 cells to EC50 for antitrypanosomal activity against Trypanosoma brucei rhodesiense; assay type: toxicity; conditions: read-out: Ratio EC50; in short: as §1
# [6] = Selectivity index, ratio of EC50 for human MRC5 cells to EC50 for antitrypanosomal activity against Trypanosoma brucei brucei; assay type: toxicity; conditions: read-out: Ratio EC50; in short: as §1
EC50 [1] [µM],EC50 [2] [µM],EC50 (Leishmania infantum) [µM],SMILES,selectivity ratio [3],selectivity ratio [4],EC50 (Macrophage) [µM],EC50 (Trypanosoma cruzi) [µM],EC50 (MRC5) [µM],selectivity ratio [5],selectivity ratio [6]
42,> 64,46.9,Nc1nc2c(ncn2[C@@H]2O[C@H](CO)[C@@H](F)[C@H]2O)c(=O)[nH]1,> 1,1,> 64,34.6,42,–,–
22.2,1.47,23.4,Nc1ncnc2c1ccn2[C@@H]1O[C@H](CO)[C@@H](F)[C@H]1O,> 2,> 7,> 64,9.09,> 64,> 44,> 2
16,1.57,> 64,OC[C@H]1O[C@@H](n2cc(Br)c3c(O)ncnc32)[C@H](O)[C@H]1F,–,–,> 64,> 64,> 64,> 41,> 4
0.13,0.031,0.09,Nc1ncnc2c1c(Cl)cn2[C@@H]1O[C@H](CO)[C@@H](F)[C@H]1O,1,194,0.13,0.071,13.8,448,108
> 64,> 64,> 64,O=c1[nH]cnc2c1c(F)cn2[C@@H]1O[C@H](CO)[C@@H](F)[C@H]1O,–,–,> 64,> 64,> 64,–,–
8.64,51.6,> 64,COc1ncnc2c1c(Br)cn2[C@@H]1O[C@H](CO)[C@@H](F)[C@H]1O,–,–,> 64,> 64,> 64,1,7
> 64,> 64,> 64,COc1nc(N)nc2c1ccn2[C@@H]1O[C@H](CO)[C@@H](F)[C@H]1O,–,–,> 64,> 64,> 64,–,–
0.04,0.0063,> 64,Nc1ncnc2c1ccn2[C@@H]1O[C@H](CO)[C@H](F)[C@H]1O,–,–,> 64,> 64,> 64,> 10100,> 1590
20.5,21.3,> 64,CCc1cn([C@@H]2O[C@H](CO)[C@@H](F)[C@H]2O)c2ncnc(N)c12,–,< 1,> 64,> 64,40.3,2,2
0.031,0.028,0.37,Nc1ncnc2c1c(Br)cn2[C@@H]1O[C@H](CO)[C@@H](F)[C@H]1O,3,779,1.02,0.041,32,1150,–
10.5,0.38,2.03,N#Cc1cn([C@@H]2O[C@H](CO)[C@@H](F)[C@H]2O)c2ncnc(N)c12,< 1,< 1,2,9.66,1.32,3,–
2.02,2.06,27.3,Nc1ncnc2c1c(C(F)(F)F)cn2[C@@H]1O[C@H](CO)[C@@H](F)[C@H]1O,1,–,32,3.17,7.01,3,3
33.5,35.2,> 64,COc1ncnc2c1ncn2[C@@H]1O[C@H](CO)[C@@H](F)[C@H]1O,–,> 2,> 64,30.1,> 64,2,2
> 64,> 64,> 64,COc1nc(N)nc2c1c(Br)cn2[C@@H]1O[C@H](CO)[C@@H](F)[C@H]1O,–,–,> 64,> 64,> 64,–,–
> 64,> 64,> 64,O=c1[nH]cnc2c1c(Cl)cn2[C@@H]1O[C@H](CO)[C@@H](F)[C@H]1O,–,–,> 64,> 64,> 64,–,–
> 64,> 64,> 64,O=c1[nH]cnc2c1c(I)cn2[C@@H]1O[C@H](CO)[C@@H](F)[C@H]1O,–,–,> 64,> 64,> 64,–,–
> 64,> 64,> 64,O=c1[nH]cnc2c1ncn2[C@@H]1O[C@H](CO)[C@@H](F)[C@H]1O,–,> 15,> 64,4.28,> 64,–,–
0.47,0.16,1.75,Nc1ncnc2c1c(F)cn2[C@@H]1O[C@H](CO)[C@@H](F)[C@H]1O,–,22,2,0.25,5.49,27,9
> 64,> 64,> 64,Nc1nc(N)c2ncn([C@@H]3O[C@H](CO)[C@@H](F)[C@H]3O)c2n1,–,–,> 64,> 64,> 64,–,–
> 64,> 64,> 64,O=c1[nH]cnc2c1c(Br)cn2[C@@H]1O[C@H](CO)[C@@H](F)[C@H]1O,–,–,> 64,> 64,> 64,–,–
> 64,> 64,> 64,Nc1nc2c(ccn2[C@@H]2O[C@H](CO)[C@@H](F)[C@H]2O)c(=O)[nH]1,–,–,> 64,> 64,> 64,–,–
> 64,> 64,> 64,O=c1[nH]cnc2c1ccn2[C@@H]1O[C@H](CO)[C@@H](F)[C@H]1O,–,–,> 64,> 64,> 64,–,–
> 64,> 64,> 64,O=c1[nH]cnc2c1c(-c1ccccc1)cn2[C@@H]1O[C@H](CO)[C@@H](F)[C@H]1O,–,–,> 64,> 64,> 64,–,–
0.032,0.017,27.5,Nc1ncnc2c1ncn2[C@@H]1O[C@H](CO)[C@@H](F)[C@H]1O,> 2,9,> 32,0.55,4.92,296,154
–,–,–,O=C(Cn1ccnc1[N+](=O)[O-])NCc1ccccc1 [BENZNIDAZOLE],–,–,–,2.02,–,–,–
–,–,7.47,CCCCCCCCCCCCCCCCOP(=O)([O-])OCC[N+](C)(C)C [MILTEFOSINE],–,–,–,–,–,–,–
0.03,–,–,Cc1ccc(C(=O)Nc2ccc(S(=O)(=O)O)c3cc(S(=O)(=O)O)cc(S(=O)(=O)O)c23)cc1NC(=O)c1cccc(NC(=O)Nc2cccc(C(=O)Nc3cc(C(=O)Nc4ccc(S(=O)(=O)O)c5cc(S(=O)(=O)O)cc(S(=O)(=O)O)c45)ccc3C)c2)c1 [SURAMIN],–,–,–,–,–,–,–
